# Sampled rows, rich in hits. Any-hit rate of the full collection: about 2%.
# ZTA counter: counter-screen for EBNA-1 inhibitors: inhibitors of Epstein-Barr virus ZTA | P03206 | ZTA-DNA binding, fluorescence polarization | 0.15% of 320,000 active | inhibition, % at 11 µM | AID 2234; in the data active means inhibition above about 33%
# Target sequence (P03206 whole entry, looked up): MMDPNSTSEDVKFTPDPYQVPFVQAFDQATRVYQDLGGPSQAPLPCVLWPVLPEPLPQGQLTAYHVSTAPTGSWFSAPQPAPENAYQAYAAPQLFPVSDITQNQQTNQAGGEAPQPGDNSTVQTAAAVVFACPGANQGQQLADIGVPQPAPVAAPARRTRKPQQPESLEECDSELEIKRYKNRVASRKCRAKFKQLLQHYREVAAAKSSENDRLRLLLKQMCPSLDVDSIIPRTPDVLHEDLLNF
# HCV NS3 hel inh: inhibitors of HCV NS3 helicase, primary screen, biochemical, Cy5 molecular beacon fluorescence | NS3 helicase DNA unwinding | Hepatitis C virus NS3 helicase | AID 1800, 2009 | 0.56% of 290,000 active | inhibition, % at 10.9 µM;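 active means inhibition above the mean of all tested compounds plus 3 SD, set per campaign, cut at about 35% in these data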;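 further: 0% = DMSO wells and 100% = thioflavine S control wells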
#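 Material: hepatitis C virus NS3 helicase domain fragment enzyme; measured by: Cy5 fluorescence, 0 and 60 min reads; control set: DMSO and thioflavine S; incubation: 60 min unwinding reaction at 25 °C after ATP addition; read-out basis: % inhibition from 60/0 min fluorescence ratio, DMSO 0%, thioflavine S 100%; repeats: singlicate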
# EBNA-1 inhibitor: EBNA-1 DNA-binding inhibitors, primary screen, biochemical, fluorescence polarization; inhibition, % at 14.8 µM; 0.34% of 300,000 active; AID 1950, 2009; in the data active means inhibition above about 28%
# FID counter: compounds displacing fluorescent DNA intercalator, primary screen, artefact control for HCV NS3 helicase inhibitor project, biochemical, FID fluorescence. DNA fluorescent intercalator displacement. inhibition, % at 7.9 µM. 0.17% of 290,000 active; in the data active means inhibition above about 37%;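 further: 0% = vehicle and 100% = reference compound; higher means more ethidium bromide displaced from hairpin DNA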
# GPR7 antag: GPR7 receptor antagonists, primary screen, cell-based, fluorescence, single concentration; Neuropeptides B/W receptor type 1 (Homo sapiens), P48145; GPR7-expressing cells, fluorescence antagonist assay; 1.1% of 290,000 active; inhibition, % at 4.4 µM; in the data active means inhibition above about 16%, passing the limit was not always enough;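 further: cells stimulated with the agonist NPW; 0% = agonist with vehicle and 100% = vehicle without agonist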
# Target sequence (P48145 whole entry, looked up): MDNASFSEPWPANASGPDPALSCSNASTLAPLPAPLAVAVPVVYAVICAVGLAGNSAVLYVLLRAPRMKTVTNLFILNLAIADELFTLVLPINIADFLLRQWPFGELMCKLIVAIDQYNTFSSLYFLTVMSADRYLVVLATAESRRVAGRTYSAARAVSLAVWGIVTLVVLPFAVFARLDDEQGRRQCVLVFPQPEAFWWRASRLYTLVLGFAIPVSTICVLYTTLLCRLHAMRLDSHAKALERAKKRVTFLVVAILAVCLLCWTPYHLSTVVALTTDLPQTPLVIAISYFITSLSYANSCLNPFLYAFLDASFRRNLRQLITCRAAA
# EBNA-1 inh conf: EBNA-1 DNA-binding inhibitors, retest, confirmation, biochemical, fluorescence polarization, triplicate. shares compounds with EBNA-1 inhibitor. Recombinant EBNA-1 DBD, Cy5-DNA fluorescence polarization. inhibition, % at 14.8 µM. 35% of 830 active;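 active means mean inhibition across replicates above a set limit taken from the earlier primary screen, cut at about 28% in these data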;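 further: plate controls were EBNA-1 protein with DMSO for no effect and wells lacking EBNA-1 for full effect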
# ZTA counter trip: EBV Zta DNA binding inhibitors, counter-screen for EBNA-1 inhibitor project, biochemical, fluorescence polarization, triplicate. AID 2328, 2010. inhibition, % at 11.1 µM. 830 tested, under 10 active. Zta-ZRE DNA binding, Cy5 fluorescence polarization. shares compounds with EBNA-1 inhibitor;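 active means mean inhibition over triplicates above a set limit taken from the primary EBNA-1 screen, cut at about 37% in these data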;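 further: purified full length Zta protein with Cy5 labeled ZRE DNA probe; 0% = Zta with DMSO and 100% = wells lacking Zta protein; inhibitors lower polarization by freeing the labeled DNA probe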
# * marks the source's active call; other numbers are inactive results; . = no result given; + = active, no number.
SMILES,ZTA counter,HCV NS3 hel inh,EBNA-1 inhibitor,FID counter,GPR7 antag,EBNA-1 inh conf,ZTA counter trip
Cc1c(NC(=O)COC(=O)c2cc(-c3ccc(-c4ccccc4)cc3)nc3ccccc23)c(=O)n(-c2ccccc2)n1C,18.1,1.4,31.4*,-2.9,6.9,16.2,-0.7
CC(OC(=O)CNC(=O)c1ccc(F)cc1)C(=O)Nc1ccc(S(=O)(=O)N2CCOCC2)cc1 (stereo unspecified),9.5,.,.,.,.,.,.
CCOc1ccc(N2C(=O)CC(NC3CCN(C(=O)c4cccc(Cl)c4)CC3)C2=O)cc1 (stereo unspecified),27.2,-7.4,50.1*,-29.8,-0.8,-9.5,-7.6
O=C(NNC(=O)c1ccc(NC(=O)c2ccccc2)cc1)c1ccc(F)cc1,4.7,-4.6,66.9*,-2.4,-12.8,103.2*,4.0
COC(=O)[C@@H](Cc1c[nH]c2ccccc12)NC(=O)C1CCCN(S(=O)(=O)c2ccc(C)cc2)C1 (stereo partly specified),.,-1.0,.,-44.9,12.7,.,.
CCOC(=O)N(NC(=O)C(O)(C(C)C)C(C)C)c1ccccc1,-0.5,8.9,-6.2,-2.3,-1.7,.,.
O=c1c2ccccc2nc2c3ccccc3c(NCc3ccco3)nn12,5.0,14.7,31.5*,-2.5,-1.0,1.8,-6.8
COc1cccc(-c2cc(=O)c3cc(NC(=O)c4ccc(N(C)C)cc4)ccc3[nH]2)c1,-0.5,9.1,41.8*,-17.2,5.2,15.9,-2.2
Cc1ccc(S(=O)(=O)N2CCCC(C(=O)Nc3ccc(NC(=O)c4ccccn4)cc3)C2)cc1 (stereo unspecified),14.9,10.2,77.7*,-1.2,-14.0,30.8*,-9.6
CC(=O)Nc1ccc(/C=C/c2nc(-c3ccccc3O)n[nH]2)cc1,1.0,-6.1,44.5*,-8.8,14.7,-6.3,1.4
Cc1ccc(/C=C2\SC(=S)N(NS(=O)(=O)c3ccc(C)cc3)C2=O)cc1,14.1,29.1,10.5,-24.4,-16.3,.,.
CCOc1ccc(-n2c(-c3ccccc3)c[n+]3c2CCC3)cc1,-18.6,4.9,-8.6,-1.3,-15.5,.,.
CCCOc1cccc(-c2nnc(N)s2)c1,-10.3,7.7,33.3*,-1.2,0.7,-6.1,4.6
COc1ccc(NC(=O)Nc2ccc(OC)cc2)cc1,4.3,-0.3,54.5*,-11.9,-9.8,32.3*,0.2
CCCNC(=S)N1CCN(C(c2ccccc2)c2ccccc2)CC1,1.3,-0.3,-5.6,-19.1,2.4,.,.
O=C(CSc1nc2ncc(Cl)cc2[nH]1)c1c[nH]c2ccccc12,-13.6,-10.9,31.0*,-1.0,8.1,17.9,7.5
CCCCc1c(C)nc2ccc(OC)cc2c1SCCC(=O)O,0.1,.,8.1,.,.,.,.
COC(=O)/C(=N/Nc1ccccc1C)Sc1nnc(C(O)c2ccccc2)n1-c1ccccc1 (stereo unspecified),-3.7,13.7,-2.6,-8.1,-1.1,.,.
O=S(=O)(c1ccc(SCCO)nc1)N1CCOCC1,10.9,.,.,.,.,.,.
CC1(C)Cc2c(c(-c3ccco3)nc3sc4c(NCCN5CCOCC5)ncnc4c23)CO1,5.8,23.0,2.0,-25.2,-2.9,.,.
O=C1CNC(=S)N1c1nc(-c2ccccc2)cs1,0.0,0.3,-7.0,0.4,-5.3,.,.
COc1cc(/C=C(\NC(=O)c2ccccc2)C(=O)Nc2nccs2)ccc1OC(C)=O,-4.4,8.1,-5.8,-16.0,0.8,.,.
COc1ccc(-c2noc(-c3ccccc3C(=O)Nc3cccnc3)n2)cc1OC,6.0,-5.6,4.5,-19.5,-3.0,.,.
CCCCN(C(=O)c1c(C)noc1C)c1c(N)n(CCC)c(=O)[nH]c1=O,-2.8,.,.,.,.,.,.
CCCCC[C@H]1CN(Cc2ccccc2)C(=O)[C@@H]1CC(=O)NCc1ccc(OC)cc1,-14.8,-14.6,16.9,-38.2,-2.4,.,.
SMILES,ZTA counter,HCV NS3 hel inh,EBNA-1 inhibitor,FID counter,GPR7 antag,EBNA-1 inh conf,ZTA counter trip
Cc1cc(=O)oc2c3c(cc(OCC(=O)N4CCC[C@H]4C(=O)O)c12)OC(C)(C)CC3,-2.4,5.1,174.4*,-27.2,-11.1,-1.2,-4.6
Cc1ccc(NC(=O)CCn2c(=S)oc3ccccc32)cc1,-3.8,9.2,42.7*,-3.4,-14.4,55.0*,0.7
CCOC(=O)[C@H]1[C@H]2COc3ccc(Cl)cc3[C@@H]2N2C(=O)c3ccc(Cl)cc3NC(=O)[C@@]12C,-2.2,.,76.9*,.,.,81.8*,12.8
Cc1cc(NC(=O)CSc2nnc(NC(=O)C3CC(=O)N(c4ccccc4C)C3)s2)no1 (stereo unspecified),13.0,1.5,2.5,-26.9,-7.0,.,.
CC1=CC2=NC(=O)/C(=C\c3cc(C)n(-c4ccccc4)c3C)C(=N)N2O1,-1.8,-3.1,5.1,-6.2,1.1,.,.
O=C(NCC1OCCc2ccccc21)c1ccc(NC(=O)c2ccc(Cl)cc2Cl)cc1 (stereo unspecified),3.6,-0.5,70.4*,0.7,-8.9,46.6*,-1.8
Cc1nn(CC(=O)NCc2cccc3ccccc23)c(=O)c2ccccc12,1.0,-3.6,31.1*,-0.2,-8.3,7.1,-0.2
COc1ccc(-c2csc(NC(=S)NC(=O)c3ccc(S(=O)(=O)N(C)C)cc3)n2)cc1OC,14.7,-15.7,46.2*,-21.0,-26.6,58.7*,41.5*
CN(C)c1cc[n+](/C(C(=S)Nc2ccc(SC(F)F)cc2)=C(/[O-])c2ccccc2)cc1,0.4,-8.1,57.6*,5.2,-8.4,43.4*,-9.7
CC(/C=C1\SC(=S)N(CC(=O)O)C1=O)=C\c1ccccc1,-3.7,17.9,3.4,-7.6,-7.5,.,.
O=C(Nc1ccc2oc(=O)ccc2c1)c1ccc(-c2cccc(Cl)c2)o1,4.6,12.8,31.8*,-7.7,2.9,25.3,21.1
COc1cc(N/C(N)=N/c2nc(C)cc(C)n2)cc(OC)c1,13.2,-9.4,10.2,-3.0,-11.6,.,.
COc1ccc(-c2csc(NC(=S)NC(=O)c3cccs3)n2)cc1OC,.,-6.4,.,-12.2,-15.5,.,.
COc1ccccc1C(=O)Nc1nnc(-c2ccc(F)cc2)s1,3.2,-12.2,+,-25.0,-2.3,4.0,1.3
C/C(=N\NC(=O)C1CC1)c1ccc(C)cc1C,5.1,.,3.5,.,.,.,.
Cc1cc2c(Nc3ccc(C(=O)O)cc3)ncnc2s1,14.2,-0.6,97.1*,2.9,6.0,-9.4,-12.0
O=C(CCCCCn1c(=S)[nH]c2cc3c(cc2c1=O)OCO3)N1CCN(C(=O)c2ccco2)CC1,14.2,-1.2,13.8,-13.4,11.2,.,.
COc1ccc2oc(C(=O)Nc3nccs3)c(C)c2c1,-6.5,.,29.2*,.,.,54.8*,13.2
CC(=O)Nc1ccc(S(=O)(=O)Nc2ccc(S(=O)(=O)Nc3ncccn3)cc2)cc1,8.1,4.9,82.4*,2.8,-5.8,6.5,8.1
CC1CCCC(NC(=O)NC(=O)COC(=O)C2=NN(c3ccccc3)C(=O)CC2)C1C (stereo unspecified),-10.3,.,.,.,.,.,.
